These compounds were tested on H9c2 (assay: Cytoprotective activity against OGD-induced cell death in rat H9c2 cells assessed as cell viability at 1 uM incubated for 24 hrs by MTT assay (reference value: 42.08 to 49.11 %)). Details: read-out: Activity.
Assay type: functional

Point of comparison: `CN1CCN(CCCN2CCc3c(sc4ncnc(Nc5ccc(N(C)C)c(NC(=O)c6cccs6)c5)c34)C2)CC1`, viability at 1 µM 69.1%. Against it:
- CN1CCN(CCCN2CCc3c(sc4ncnc(Nc5ccc(N(C)C)c(NC(=O)c6ccco6)c5)c34)C2)CC1 — lower, 61.1%
- CN(C)c1ccc(Nc2ncnc3sc4c(c23)CCN(C(=O)c2ccccn2)C4)cc1NC(=O)c1ccco1 — lower, 54.3%
- CN(C)c1ccc(Nc2ncnc3sc4c(c23)CCN(C(=O)c2ccncc2)C4)cc1NC(=O)c1ccco1 — lower, 49.1%
- CN(C)c1ccc(Nc2ncnc3sc4c(c23)CCNC4)cc1NC(=O)c1ccco1 — lower, 54.1%
- CN1CCc2c(sc3ncnc(Nc4ccc(N(C)C)c(NC(=O)c5ccco5)c4)c23)C1 — lower, 59.6%
- CN(C)c1ccc(Nc2ncnc3sc4c(c23)CCNC4)cc1NC(=O)c1cccs1 — lower, 56.9%

The compounds below were run against Vascular endothelial growth factor receptor 1 (Homo sapiens) (UniProt P17948) (assay: Inhibition of recombinant human FLT1 (783 to end residues) assessed as residual activity at 1 uM using KKKSPGEYVNIEFG as substrate incubated for 40 mins by [gamma-33P]-ATP scintillation counting based radiometry assay relative to control). Details: not given.
Sequence of Vascular endothelial growth factor receptor 1 (Homo sapiens) (P17948 whole entry): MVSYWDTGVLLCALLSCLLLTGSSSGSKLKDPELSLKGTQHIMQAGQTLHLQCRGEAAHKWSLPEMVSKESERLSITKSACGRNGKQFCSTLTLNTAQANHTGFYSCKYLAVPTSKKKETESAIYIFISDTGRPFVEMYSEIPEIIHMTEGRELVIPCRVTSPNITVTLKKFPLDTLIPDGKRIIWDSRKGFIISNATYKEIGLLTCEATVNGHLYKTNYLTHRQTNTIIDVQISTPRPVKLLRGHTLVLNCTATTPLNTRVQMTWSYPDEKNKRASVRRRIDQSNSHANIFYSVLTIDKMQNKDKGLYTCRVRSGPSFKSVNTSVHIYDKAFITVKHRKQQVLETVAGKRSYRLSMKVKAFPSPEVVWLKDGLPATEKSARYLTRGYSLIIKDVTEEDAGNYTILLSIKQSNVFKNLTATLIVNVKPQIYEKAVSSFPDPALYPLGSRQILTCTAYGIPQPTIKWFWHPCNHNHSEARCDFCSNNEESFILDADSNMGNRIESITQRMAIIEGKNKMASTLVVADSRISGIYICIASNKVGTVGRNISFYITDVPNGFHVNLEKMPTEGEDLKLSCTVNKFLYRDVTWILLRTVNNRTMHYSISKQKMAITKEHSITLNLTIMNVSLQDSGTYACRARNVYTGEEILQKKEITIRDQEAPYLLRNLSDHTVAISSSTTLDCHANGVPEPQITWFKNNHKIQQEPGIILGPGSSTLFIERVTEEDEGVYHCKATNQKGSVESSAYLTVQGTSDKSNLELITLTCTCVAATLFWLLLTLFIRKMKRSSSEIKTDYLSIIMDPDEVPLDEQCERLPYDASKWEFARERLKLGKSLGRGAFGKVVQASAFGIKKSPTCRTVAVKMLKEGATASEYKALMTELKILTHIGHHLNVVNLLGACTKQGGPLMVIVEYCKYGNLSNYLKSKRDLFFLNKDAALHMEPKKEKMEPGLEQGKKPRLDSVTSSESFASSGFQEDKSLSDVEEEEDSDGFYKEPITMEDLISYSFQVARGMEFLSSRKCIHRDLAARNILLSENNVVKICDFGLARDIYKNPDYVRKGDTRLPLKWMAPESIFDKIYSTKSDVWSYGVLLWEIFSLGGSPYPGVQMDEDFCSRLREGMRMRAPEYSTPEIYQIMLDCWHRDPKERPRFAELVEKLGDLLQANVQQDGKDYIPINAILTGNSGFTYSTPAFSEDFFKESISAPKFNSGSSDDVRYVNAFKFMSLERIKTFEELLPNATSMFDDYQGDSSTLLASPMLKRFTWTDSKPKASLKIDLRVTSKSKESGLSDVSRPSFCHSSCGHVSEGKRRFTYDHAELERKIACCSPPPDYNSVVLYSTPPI

Point of comparison: `CN1CCc2c(sc3ncnc(Nc4ccc(N(C)C)c(NC(=O)c5ccco5)c4)c23)C1`, Activity 105%. Against it:
- CN1CCN(CCCN2CCc3c(sc4ncnc(Nc5ccc(N(C)C)c(NC(=O)c6ccco6)c5)c34)C2)CC1 — lower, 100%
- CN(C)c1ccc(Nc2ncnc3sc4c(c23)CCN(C(=O)c2ccccn2)C4)cc1NC(=O)c1ccco1 — lower, 86%
- CN(C)c1ccc(Nc2ncnc3sc4c(c23)CCN(C(=O)c2ccncc2)C4)cc1NC(=O)c1ccco1 — higher, 109%
- CN(C)c1ccc(Nc2ncnc3sc4c(c23)CCNC4)cc1NC(=O)c1ccco1 — lower, 96%
- CN(C)c1ccc(Nc2ncnc3sc4c(c23)CCNC4)cc1NC(=O)c1cccs1 — lower, 101%
- CN1CCN(CCCN2CCc3c(sc4ncnc(Nc5ccc(N(C)C)c(NC(=O)c6cccs6)c5)c34)C2)CC1 — lower, 98%

The compounds below were run against Receptor tyrosine-protein kinase erbB-2 (Homo sapiens) (UniProt P04626) (assay: Inhibition of recombinant human HER2 (676 to end residues) assessed as residual activity at 1 uM using poly(Glu, Tyr) 4:1 as substrate incubated for 40 mins by [gamma-33P]-ATP scintillation counting based radiometry assay relative to control). Details: not given.
Sequence of Receptor tyrosine-protein kinase erbB-2 (Homo sapiens) (P04626 whole entry): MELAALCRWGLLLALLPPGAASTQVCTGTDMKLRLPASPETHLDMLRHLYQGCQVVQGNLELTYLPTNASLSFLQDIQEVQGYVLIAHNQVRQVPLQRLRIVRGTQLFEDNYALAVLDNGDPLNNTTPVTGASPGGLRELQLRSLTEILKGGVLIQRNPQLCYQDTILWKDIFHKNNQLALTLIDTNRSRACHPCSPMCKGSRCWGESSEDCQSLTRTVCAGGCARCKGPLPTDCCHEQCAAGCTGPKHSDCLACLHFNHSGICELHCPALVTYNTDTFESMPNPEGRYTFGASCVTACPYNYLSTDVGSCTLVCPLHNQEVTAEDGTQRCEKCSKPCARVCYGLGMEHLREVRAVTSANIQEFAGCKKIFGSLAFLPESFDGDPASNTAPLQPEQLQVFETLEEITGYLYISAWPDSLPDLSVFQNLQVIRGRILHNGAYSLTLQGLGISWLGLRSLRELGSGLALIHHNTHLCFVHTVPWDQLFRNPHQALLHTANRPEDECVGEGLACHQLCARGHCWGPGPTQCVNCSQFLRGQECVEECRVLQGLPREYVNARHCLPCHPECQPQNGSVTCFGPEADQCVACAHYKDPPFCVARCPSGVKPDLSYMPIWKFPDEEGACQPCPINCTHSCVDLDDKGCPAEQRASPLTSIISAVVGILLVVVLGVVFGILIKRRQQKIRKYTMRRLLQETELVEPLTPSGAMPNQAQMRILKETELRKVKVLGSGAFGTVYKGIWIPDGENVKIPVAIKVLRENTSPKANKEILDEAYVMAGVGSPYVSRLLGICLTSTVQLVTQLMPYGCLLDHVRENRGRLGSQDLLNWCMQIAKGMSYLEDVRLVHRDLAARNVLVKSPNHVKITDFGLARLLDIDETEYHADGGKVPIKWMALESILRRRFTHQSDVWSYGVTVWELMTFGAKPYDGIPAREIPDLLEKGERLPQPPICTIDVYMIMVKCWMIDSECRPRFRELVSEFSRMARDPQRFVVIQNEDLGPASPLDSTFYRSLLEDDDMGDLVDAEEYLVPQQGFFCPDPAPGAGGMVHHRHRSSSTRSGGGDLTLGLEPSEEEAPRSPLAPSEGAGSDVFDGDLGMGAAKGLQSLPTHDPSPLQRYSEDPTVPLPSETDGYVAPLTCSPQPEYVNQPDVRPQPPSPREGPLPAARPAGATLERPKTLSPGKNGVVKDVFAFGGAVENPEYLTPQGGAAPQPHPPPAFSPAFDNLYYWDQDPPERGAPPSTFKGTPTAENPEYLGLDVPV

Point of comparison: `CN1CCc2c(sc3ncnc(Nc4ccc(N(C)C)c(NC(=O)c5ccco5)c4)c23)C1`, Activity 95%. Against it:
- CN1CCN(CCCN2CCc3c(sc4ncnc(Nc5ccc(N(C)C)c(NC(=O)c6ccco6)c5)c34)C2)CC1 — higher, 107%
- CN(C)c1ccc(Nc2ncnc3sc4c(c23)CCN(C(=O)c2ccccn2)C4)cc1NC(=O)c1ccco1 — lower, 89%
- CN(C)c1ccc(Nc2ncnc3sc4c(c23)CCN(C(=O)c2ccncc2)C4)cc1NC(=O)c1ccco1 — higher, 116%
- CN(C)c1ccc(Nc2ncnc3sc4c(c23)CCNC4)cc1NC(=O)c1ccco1 — lower, 91%
- CN(C)c1ccc(Nc2ncnc3sc4c(c23)CCNC4)cc1NC(=O)c1cccs1 — higher, 106%
- CN1CCN(CCCN2CCc3c(sc4ncnc(Nc5ccc(N(C)C)c(NC(=O)c6cccs6)c5)c34)C2)CC1 — higher, 103%

These compounds were tested against Epidermal growth factor receptor (Homo sapiens) (UniProt P00533) (assay: Inhibition of recombinant human EGFR (696 to end residues) assessed as residual activity at 1 uM using poly(Glu, Tyr) 4:1 as substrate incubated for 40 mins by [gamma-33P]-ATP scintillation counting based radiometry assay relative to control). Details: not given.
Sequence of Epidermal growth factor receptor (Homo sapiens) (P00533 whole entry): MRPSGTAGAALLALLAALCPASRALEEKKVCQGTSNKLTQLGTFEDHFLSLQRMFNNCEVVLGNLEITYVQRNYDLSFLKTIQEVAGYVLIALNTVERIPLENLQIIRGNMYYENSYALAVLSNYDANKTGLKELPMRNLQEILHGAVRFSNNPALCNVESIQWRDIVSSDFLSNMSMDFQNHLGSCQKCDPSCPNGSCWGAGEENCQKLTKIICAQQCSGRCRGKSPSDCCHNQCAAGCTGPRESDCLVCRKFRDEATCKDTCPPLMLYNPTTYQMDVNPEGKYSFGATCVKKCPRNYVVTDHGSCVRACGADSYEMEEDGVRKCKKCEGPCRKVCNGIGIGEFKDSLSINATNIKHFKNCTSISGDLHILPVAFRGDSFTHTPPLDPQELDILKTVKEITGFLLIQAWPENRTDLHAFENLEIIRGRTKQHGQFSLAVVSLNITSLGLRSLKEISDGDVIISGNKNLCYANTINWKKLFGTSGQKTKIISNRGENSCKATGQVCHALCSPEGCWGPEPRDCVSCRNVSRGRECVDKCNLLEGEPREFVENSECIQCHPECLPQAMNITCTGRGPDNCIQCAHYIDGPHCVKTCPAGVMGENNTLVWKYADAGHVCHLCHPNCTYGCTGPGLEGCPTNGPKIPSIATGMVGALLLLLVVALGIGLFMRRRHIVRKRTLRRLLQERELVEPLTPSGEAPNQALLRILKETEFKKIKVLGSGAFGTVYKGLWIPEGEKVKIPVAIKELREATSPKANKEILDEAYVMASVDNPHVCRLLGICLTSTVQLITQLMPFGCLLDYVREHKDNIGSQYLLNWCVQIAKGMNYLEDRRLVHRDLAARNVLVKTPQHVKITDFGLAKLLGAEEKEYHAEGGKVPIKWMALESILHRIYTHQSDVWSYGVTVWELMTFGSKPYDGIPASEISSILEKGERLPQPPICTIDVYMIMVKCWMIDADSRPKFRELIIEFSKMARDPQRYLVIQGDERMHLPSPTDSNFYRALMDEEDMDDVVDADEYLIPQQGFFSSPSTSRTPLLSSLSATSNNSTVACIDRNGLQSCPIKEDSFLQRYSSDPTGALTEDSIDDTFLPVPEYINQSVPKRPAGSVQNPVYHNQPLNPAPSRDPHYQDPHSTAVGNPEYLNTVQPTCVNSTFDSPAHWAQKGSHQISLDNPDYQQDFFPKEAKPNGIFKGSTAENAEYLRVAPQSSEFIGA

Point of comparison: `CN(C)c1ccc(Nc2ncnc3sc4c(c23)CCNC4)cc1NC(=O)c1ccco1`, Activity 100%. Against it:
- CN1CCN(CCCN2CCc3c(sc4ncnc(Nc5ccc(N(C)C)c(NC(=O)c6ccco6)c5)c34)C2)CC1 — lower, 90%
- CN(C)c1ccc(Nc2ncnc3sc4c(c23)CCN(C(=O)c2ccccn2)C4)cc1NC(=O)c1ccco1 — higher, 104%
- CN(C)c1ccc(Nc2ncnc3sc4c(c23)CCN(C(=O)c2ccncc2)C4)cc1NC(=O)c1ccco1 — higher, 107%
- CN1CCc2c(sc3ncnc(Nc4ccc(N(C)C)c(NC(=O)c5ccco5)c4)c23)C1 — lower, 93%
- CN(C)c1ccc(Nc2ncnc3sc4c(c23)CCNC4)cc1NC(=O)c1cccs1 — lower, 93%
- CN1CCN(CCCN2CCc3c(sc4ncnc(Nc5ccc(N(C)C)c(NC(=O)c6cccs6)c5)c34)C2)CC1 — lower, 86%

These compounds were tested against T1, Serine/threonine-protein kinase TNNI3K (Homo sapiens) (UniProt Q59H18) (assay: Inhibition of TNNI3K (unknown origin) assessed as residual activity at 1 uM using biotinylated CTnI as substrate by HTRF analysis relative to control). Details: not given.
T1 sequence (whole entry): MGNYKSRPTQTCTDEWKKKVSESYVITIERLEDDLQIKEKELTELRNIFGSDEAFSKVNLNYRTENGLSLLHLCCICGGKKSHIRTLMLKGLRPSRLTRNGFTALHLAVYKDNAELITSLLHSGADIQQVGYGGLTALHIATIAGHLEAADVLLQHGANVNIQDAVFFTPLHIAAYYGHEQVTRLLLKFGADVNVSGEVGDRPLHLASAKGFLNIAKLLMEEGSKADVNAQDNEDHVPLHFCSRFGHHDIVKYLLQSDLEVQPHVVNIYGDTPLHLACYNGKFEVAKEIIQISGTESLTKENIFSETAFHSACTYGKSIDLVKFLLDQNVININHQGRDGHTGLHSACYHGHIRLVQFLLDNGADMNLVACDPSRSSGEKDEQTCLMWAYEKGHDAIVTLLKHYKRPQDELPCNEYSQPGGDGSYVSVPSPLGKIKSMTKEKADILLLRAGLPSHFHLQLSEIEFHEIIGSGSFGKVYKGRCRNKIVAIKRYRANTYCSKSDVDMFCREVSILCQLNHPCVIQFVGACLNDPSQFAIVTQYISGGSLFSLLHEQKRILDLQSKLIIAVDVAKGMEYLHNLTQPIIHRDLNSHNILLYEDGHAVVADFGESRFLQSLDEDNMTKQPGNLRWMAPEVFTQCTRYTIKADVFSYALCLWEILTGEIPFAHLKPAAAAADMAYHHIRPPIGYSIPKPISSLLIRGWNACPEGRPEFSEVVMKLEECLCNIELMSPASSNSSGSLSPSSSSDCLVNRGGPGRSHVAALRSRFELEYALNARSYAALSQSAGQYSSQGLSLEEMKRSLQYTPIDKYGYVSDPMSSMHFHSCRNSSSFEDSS
How it was run: (§1)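 TNNI3K was assayed by HTRF using a GST-tagged TNNI3K kinase domain and a biotinylated cardiac troponin I substrate peptide, followed by the two HTRF detection reagents. Compounds were screened at 1.0 µM, then IC50s were determined.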

Point of comparison: `CN1CCc2c(sc3ncnc(Nc4ccc(N(C)C)c(NC(=O)c5ccco5)c4)c23)C1`, Activity 37%. Against it:
- CN1CCN(CCCN2CCc3c(sc4ncnc(Nc5ccc(N(C)C)c(NC(=O)c6ccco6)c5)c34)C2)CC1 — lower, 33%
- CN(C)c1ccc(Nc2ncnc3sc4c(c23)CCN(C(=O)c2ccccn2)C4)cc1NC(=O)c1ccco1 — higher, 39%
- CN(C)c1ccc(Nc2ncnc3sc4c(c23)CCN(C(=O)c2ccncc2)C4)cc1NC(=O)c1ccco1 — lower, 35%
- CN(C)c1ccc(Nc2ncnc3sc4c(c23)CCNC4)cc1NC(=O)c1ccco1 — lower, 35%
- CN(C)c1ccc(Nc2ncnc3sc4c(c23)CCNC4)cc1NC(=O)c1cccs1 — higher, 38%
- CN1CCN(CCCN2CCc3c(sc4ncnc(Nc5ccc(N(C)C)c(NC(=O)c6cccs6)c5)c34)C2)CC1 — higher, 38%

Each compound was assayed on H9c2 (assay: Cytoprotective activity against OGD-induced cell death in rat H9c2 cells assessed as cell viability at 10 uM incubated for 24 hrs by MTT assay (reference value: 42.08 to 49.11 %)). Details: read-out: Activity.
Assay type: functional

Point of comparison: `CN(C)c1ccc(Nc2ncnc3sc4c(c23)CCN(C(=O)c2ccncc2)C4)cc1NC(=O)c1ccco1`, viability at 10 µM 70.7%. Against it:
- CN1CCN(CCCN2CCc3c(sc4ncnc(Nc5ccc(N(C)C)c(NC(=O)c6ccco6)c5)c34)C2)CC1 — higher, 79.9%
- CN(C)c1ccc(Nc2ncnc3sc4c(c23)CCN(C(=O)c2ccccn2)C4)cc1NC(=O)c1ccco1 — higher, 70.9%
- CN(C)c1ccc(Nc2ncnc3sc4c(c23)CCNC4)cc1NC(=O)c1ccco1 — higher, 71%
- CN1CCc2c(sc3ncnc(Nc4ccc(N(C)C)c(NC(=O)c5ccco5)c4)c23)C1 — higher, 85.6%
- CN(C)c1ccc(Nc2ncnc3sc4c(c23)CCNC4)cc1NC(=O)c1cccs1 — higher, 75.9%
- CN1CCN(CCCN2CCc3c(sc4ncnc(Nc5ccc(N(C)C)c(NC(=O)c6cccs6)c5)c34)C2)CC1 — higher, 81.8%

Each compound was assayed against T2, Serine/threonine-protein kinase TNNI3K (Homo sapiens, UniProt Q59H18) (assay: Inhibition of TNNI3K (unknown origin) using biotinylated CTnI as substrate by HTRF analysis). Details: not given.
T2 sequence (Q59H18 whole entry): T1 sequence (whole entry)
How it was run: as §1

Point of comparison: `CN(C)c1ccc(Nc2ncnc3sc4c(c23)CCNC4)cc1NC(=O)c1cccs1`, IC50 780 nM. Against it:
- CN1CCN(CCCN2CCc3c(sc4ncnc(Nc5ccc(N(C)C)c(NC(=O)c6ccco6)c5)c34)C2)CC1 — within 1.5-fold, 640 nM
- CN(C)c1ccc(Nc2ncnc3sc4c(c23)CCN(C(=O)c2ccccn2)C4)cc1NC(=O)c1ccco1 — within 1.5-fold, 820 nM
- CN(C)c1ccc(Nc2ncnc3sc4c(c23)CCN(C(=O)c2ccncc2)C4)cc1NC(=O)c1ccco1 — within 1.5-fold, 980 nM
- CN(C)c1ccc(Nc2ncnc3sc4c(c23)CCNC4)cc1NC(=O)c1ccco1 — within 1.5-fold, 730 nM
- CN1CCc2c(sc3ncnc(Nc4ccc(N(C)C)c(NC(=O)c5ccco5)c4)c23)C1 — within 1.5-fold, 560 nM
- CN1CCN(CCCN2CCc3c(sc4ncnc(Nc5ccc(N(C)C)c(NC(=O)c6cccs6)c5)c34)C2)CC1 — 2.4-fold lower, 330 nM

What follows are compounds tested against Vascular endothelial growth factor receptor 2 (Homo sapiens) (UniProt P35968) (assay: Inhibition of recombinant human KDR (790 to end residues) assessed as residual activity at 1 uM using myelin basic protein as substrate incubated for 40 mins by [gamma-33P]-ATP scintillation counting based radiometry assay relative to control). Details: not given.

Point of comparison: `CN(C)c1ccc(Nc2ncnc3sc4c(c23)CCNC4)cc1NC(=O)c1cccs1`, Activity 95%. Against it:
- CN1CCN(CCCN2CCc3c(sc4ncnc(Nc5ccc(N(C)C)c(NC(=O)c6ccco6)c5)c34)C2)CC1 — lower, 88%
- CN(C)c1ccc(Nc2ncnc3sc4c(c23)CCN(C(=O)c2ccccn2)C4)cc1NC(=O)c1ccco1 — lower, 77%
- CN(C)c1ccc(Nc2ncnc3sc4c(c23)CCN(C(=O)c2ccncc2)C4)cc1NC(=O)c1ccco1 — lower, 92%
- CN(C)c1ccc(Nc2ncnc3sc4c(c23)CCNC4)cc1NC(=O)c1ccco1 — lower, 92%
- CN1CCc2c(sc3ncnc(Nc4ccc(N(C)C)c(NC(=O)c5ccco5)c4)c23)C1 — lower, 89%
- CN1CCN(CCCN2CCc3c(sc4ncnc(Nc5ccc(N(C)C)c(NC(=O)c6cccs6)c5)c34)C2)CC1 — lower, 93%

Source: ChEMBL document CHEMBL4765301, “Discovery of novel TNNI3K inhibitor suppresses pyroptosis and apoptosis in murine myocardial infarction injury” (Eur J Med Chem, 2020)
